Assay results taken from ChEMBL document CHEMBL4480436, “Lead optimization of selective tubulin inhibitors as anti-trypanosomal agents” (Bioorg Med Chem, 2019).

How the values were obtained:
RAW264.7 = experiment: Cytotoxicity against mouse RAW264.7 cells after 48 hrs by MTT assay; format: cell-based; details: RAW264.7, 48 h
Procedure, shortened: (§1)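 Cells kept in RPMI1640 with 10% heat-inactivated FBS, 2 mM L-glutamine, 1 mM pyruvate, pen-strep, 37 °C, 5% CO2. 3000 cells/well seeded 24 h, then exposed to graded concentrations (DMSO ≤0.1% final) for 48 h. Then 0.5 mg/mL MTT 3 h at 37 °C, DMSO solubilization, absorbance 570 nm. Quadruplicate data fitted to dose–response curves for IC50.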

[1] = Selectivity index, ratio of IC50 for mouse RAW264.7 cells to IC50 for Trypanosoma brucei brucei Lister 427; format: toxicity; details: read-out: Ratio IC50
Procedure, shortened: (§2)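 Ratio of mammalian MTT IC50 (48 h) to T. brucei MTS IC50 (48 h), both from quadruplicate dose–response fits.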

[2] = Selectivity index, ratio of IC50 for HEK293 cells to IC50 for Trypanosoma brucei brucei Lister 427; format: toxicity; details: human, read-out: Ratio IC50; procedure, shortened: as §2
HEK293 = experiment: Cytotoxicity against HEK293 cells after 48 hrs by MTT assay; format: cell-based; details: Homo sapiens, HEK293, 48 h; procedure, shortened: as §1
[3] = tested on: Trypanosoma brucei brucei; experiment: Antiparasitic activity against Trypanosoma brucei brucei Lister 427 assessed as reduction in parasite viability after 48 hrs by MTS assay; format: functional, organism-based; details: Lister 427, 48 h
Procedure, shortened: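 Bloodstream-form Lister 427 grown in HMI-9 with 10% FBS, 37 °C, 7.5% CO2. 5000 cells/well exposed to graded concentrations with 0.1% DMSO for 48 h at 37 °C. MTS/PMS reagent then added, 3 h at 37 °C, formazan read at 490 nm. Quadruplicate data normalized and fitted to dose–response curves for IC50 (Mean ± S.D.).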

[4] = tested on: Trypanosoma brucei brucei; experiment: Inhibition of tubulin polymerization in Trypanosoma brucei brucei Lister 427 assessed as increase in non-polymerized tubulin after 12 hrs by Western blot analysis
Procedure, shortened: (§3)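 Trypanosomes treated with different doses (0.5% DMSO) for 12 h, washed in TDB pH 7.4 and lysed in Pipes pH 6.8/EGTA/MgCl2/0.15% Triton X-100/glycerol buffer, 4 °C, 5 min. Lysate spun 15,000 g 30 min at 4 °C: supernatant taken as non-polymerized tubulin, RIPA-resuspended pellet as polymerized. Equal cell equivalents (1.83 × 10^7) run on 10% SDS-PAGE for western blot.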

[5] = 1-Octanol/DDH2O partition coefficient, log P of the compound incubated for 48 hrs under stirring condition measured by UV-Vis spectrophotometric method; format: physicochemical; details: for logP: octanol/water, 48 h
Procedure, shortened: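 Slow-stir shake method (OECD-based, modified): compound dissolved in water-saturated 1-octanol, centrifuged 5000 rpm 5 min, supernatant mixed with equal volume octanol-saturated water, stirred at room temperature 48 h. Phases separated by centrifugation; octanol-phase UV absorbance read before and after. Log P = log[Ax/(A0−Ax)]. Repeated three times, Mean ± SD.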

[6] = tested on: Trypanosoma brucei brucei; experiment: Inhibition of tubulin polymerization in Trypanosoma brucei brucei Lister 427 assessed as decrease in polymerized tubulin after 12 hrs by Western blot analysis; procedure, shortened: as §3

Row | IC50 [3] [µM] | inhibition [4] | logP [5] | inhibition [6] | logP at 48 h ([5]; 1-octanol/DDH2O) | Compound | IC50 (RAW264.7) [µM] | selectivity ratio [1] | selectivity ratio [2] | IC50 (HEK293) [µM]
1 | > 62.5 | – | – | – | – | CCS(=O)(=O)Nc1ccc(NC(=O)c2ccc(Cl)c([N+](=O)[O-])c2)cc1OC | 5.66 | < 1 | < 2 | 63.6
2 | 9.48 | – | – | – | – | COc1cc(NC(=O)c2ccc(C#N)cc2)ccc1NS(=O)(=O)C(F)(F)F | > 250 | > 26 | > 26 | > 250
3 | > 62.5 | – | – | – | – | Cc1cc(NC(=O)c2ccc(C#N)cc2)ccc1NS(C)(=O)=O | 171 | < 3 | < 1 | 43.5
4 | 19.1 | – | – | – | – | CCS(=O)(=O)Nc1ccc(NC(=O)c2ccc(Cl)cc2)cc1Cl | > 250 | > 13 | > 13 | > 250
5 | > 62.5 | – | – | – | – | O=C(Nc1ccc(NS(=O)(=O)C(F)(F)F)c(F)c1)c1ccc(Cl)cc1 | 8.27 | < 1 | < 2 | 79
6 | 16.8 | – | – | – | – | O=C(Nc1ccc(NS(=O)(=O)C(F)(F)F)c(F)c1)c1ccc(Cl)c([N+](=O)[O-])c1 | 188 | 11 | 12 | 194
7 | 7.57 | – | – | – | – | Cc1cc(NC(=O)c2ccc(Cl)c([N+](=O)[O-])c2)ccc1NS(C)(=O)=O | 108 | 14 | 10 | 73.1
8 | 2.93 | Dose-dependent effect | 1.957 | Dose-dependent effect | – | Cc1cc(NC(=O)c2cc(C(F)(F)F)cc(C(F)(F)F)c2)ccc1NS(C)(=O)=O | > 250 | > 85 | 56 | 163
9 | > 62.5 | – | – | – | – | CS(=O)(=O)Nc1ccc(NC(=O)c2ccc(Cl)c([N+](=O)[O-])c2)cc1F | 102 | < 2 | < 1 | 23.1
10 | 2.1 | Dose-dependent effect | 0.998 | Dose-dependent effect | – | N#Cc1ccc(C(=O)Nc2ccc(NS(=O)(=O)C(F)(F)F)c(F)c2)cc1 | > 250 | > 119 | > 119 | > 250
11 | > 62.5 | – | – | – | – | O=C(Nc1ccc(NS(=O)(=O)C(F)(F)F)c(Cl)c1)c1cccc(C(F)(F)F)c1 | 55.8 | < 1 | < 4 | 210
12 | 10.1 | – | – | – | – | CS(=O)(=O)Nc1ccc(NC(=O)c2cc(C(F)(F)F)cc(C(F)(F)F)c2)cc1Cl | 69.5 | 7 | 18 | 185
13 | – | – | – | – | 2.9 | CN(c1ccc(NC(=O)c2ccc(C#N)cc2)cc1OCc1ccc(C(F)(F)F)cc1)S(=O)(=O)Cc1ccccc1 | – | – | – | –
14 | 43 | – | – | – | – | COc1cc(NC(=O)c2cccc(C(F)(F)F)c2)ccc1NS(=O)(=O)C(F)(F)F | 75.2 | 2 | > 6 | > 250
15 | 33.9 | – | – | – | – | CCS(=O)(=O)Nc1ccc(NC(=O)c2cccc(C(F)(F)F)c2)cc1F | 119 | 4 | 3 | 94.8
16 | 47.6 | – | – | – | – | O=C(Nc1ccc(NS(=O)(=O)C(F)(F)F)c(Cl)c1)c1ccc(Cl)c([N+](=O)[O-])c1 | 31.7 | 1 | 5 | 228
17 | > 62.5 | – | – | – | – | CS(=O)(=O)Nc1ccc(NC(=O)c2ccc(Cl)c([N+](=O)[O-])c2)cc1Cl | 43.6 | < 1 | < 4 | 204
18 | 8.78 | – | – | – | – | CCS(=O)(=O)Nc1ccc(NC(=O)c2cc(C(F)(F)F)cc(C(F)(F)F)c2)cc1F | > 250 | > 28 | > 28 | > 250
19 | 47.4 | – | – | – | – | O=C(Nc1ccc(NS(=O)(=O)C(F)(F)F)c(F)c1)c1cccc(C(F)(F)F)c1 | 34.4 | 1 | 3 | 152
20 | > 62.5 | – | – | – | – | CS(=O)(=O)Nc1ccc(NC(=O)c2ccc(Cl)cc2)cc1Cl | 79.9 | < 2 | < 3 | 167
21 | 35.7 | – | – | – | – | CCS(=O)(=O)Nc1ccc(NC(=O)c2cccc(C(F)(F)F)c2)cc1OC | 84.8 | 2 | > 7 | > 250
22 | 45.6 | – | – | – | – | COc1cc(NC(=O)c2ccc(Cl)cc2)ccc1NS(=O)(=O)C(F)(F)F | 108 | 2 | > 5 | > 250
23 | > 62.5 | – | – | – | – | O=C(Nc1ccc(NS(=O)(=O)C(F)(F)F)c(Cl)c1)c1ccc(Cl)cc1 | 47.1 | < 1 | < 4 | 191
